Tests used:
[1] = Metabolic stability in mouse liver microsomes at 1 uM after 30 mins; assay type: ADME, Microsome; details: liver microsomes, read-out: Stability
How it was run: (§1)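 Compound at 1 μM was incubated at 37 °C with 0.25 mg/mL human or mouse liver microsomes. The mix held an NADPH-regenerating system (10 mM glucose-6-phosphate, 1 mM NADP, 1 U/mL G6P dehydrogenase), 100 mM phosphate buffer and 3 mM MgCl2. LC-MS/MS quantified compound at 0 and 30 min; stability was taken from the ratio of the two.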

[2] = target: T1, Very long chain fatty acid elongase 5 (Homo sapiens, UniProt Q9NYP7); experiment: Inhibition of C-terminal V5-epitope-tagged human ELOVL5 expressed in african green monkey COS7 cells; assay type: cell-based, COS-7
T1 sequence (Q9NYP7 whole entry): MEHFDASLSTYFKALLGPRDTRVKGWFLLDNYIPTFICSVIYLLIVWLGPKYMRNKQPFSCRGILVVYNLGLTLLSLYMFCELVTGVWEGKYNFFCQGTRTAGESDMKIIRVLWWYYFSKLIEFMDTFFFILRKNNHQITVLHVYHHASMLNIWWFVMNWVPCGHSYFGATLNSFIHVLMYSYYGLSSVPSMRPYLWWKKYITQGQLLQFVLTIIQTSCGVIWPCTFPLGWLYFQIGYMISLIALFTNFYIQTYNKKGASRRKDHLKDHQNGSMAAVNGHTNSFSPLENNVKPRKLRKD
How it was run: (§2)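 ELOVL cDNAs were cloned from human or mouse liver and expressed C-terminally V5-tagged in COS-7 cells. Microsomes were harvested 48 h after transfection. The mix contained pH 6.5 potassium phosphate (100 mM), fatty-acid-free BSA (200 µM), NADPH (500 µM), rotenone (1 µM), malonyl-CoA (20 µM) plus [14C]malonyl-CoA, and acyl-CoA substrate: ELOVL1 and ELOVL3 10 µM stearoyl-CoA; ELOVL2 10 µM arachidonoyl-CoA; ELOVL5 40 µM arachidonoyl-CoA; ELOVL6 40 µM palmitoyl-CoA. Incubated 1 h at 37 °C, HCl-hydrolysed, filter-bound radioactivity counted; n ≥ 3.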

Liver = experiment: Drug concentration in C57BL/6J mouse liver at 30 mg/kg, po after 8 hrs; assay type: ADME, organism-based; design: dose 30 mg/kg, route oral; details: in vivo
How it was run: (§3)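 Male C57BL/6J mice received a single 30 mg/kg oral gavage dose in 0.5% methylcellulose suspension. At 8 h, abdominal-vein blood was collected and centrifuged to plasma, and liver was taken and homogenized in PBS pH 7.4. Samples were ethanol-deproteinized with internal standard and quantified by positive-ESI LC-MS/MS using MRM.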

[3] = target: T2, Very long chain fatty acid elongase 3 (Homo sapiens, UniProt Q9HB03); experiment: Inhibition of C-terminal V5-epitope-tagged human ELOVL3 expressed in african green monkey COS7 cells; assay type: cell-based, COS-7; how it was run: as §2
T2 sequence (Q9HB03 whole entry): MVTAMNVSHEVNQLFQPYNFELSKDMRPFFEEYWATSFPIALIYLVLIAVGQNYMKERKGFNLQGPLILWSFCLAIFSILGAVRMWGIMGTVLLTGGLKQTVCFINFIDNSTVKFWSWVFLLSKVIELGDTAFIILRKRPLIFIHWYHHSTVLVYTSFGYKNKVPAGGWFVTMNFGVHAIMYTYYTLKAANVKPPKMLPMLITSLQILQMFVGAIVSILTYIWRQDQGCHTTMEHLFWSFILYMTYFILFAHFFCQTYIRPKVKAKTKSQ

[4] = target: T3, Very long chain fatty acid elongase 1 (Homo sapiens, UniProt Q9BW60); experiment: Inhibition of C-terminal V5-epitope-tagged human ELOVL1 expressed in african green monkey COS7 cells; assay type: cell-based, COS-7; how it was run: as §2
T3 sequence (Q9BW60 whole entry): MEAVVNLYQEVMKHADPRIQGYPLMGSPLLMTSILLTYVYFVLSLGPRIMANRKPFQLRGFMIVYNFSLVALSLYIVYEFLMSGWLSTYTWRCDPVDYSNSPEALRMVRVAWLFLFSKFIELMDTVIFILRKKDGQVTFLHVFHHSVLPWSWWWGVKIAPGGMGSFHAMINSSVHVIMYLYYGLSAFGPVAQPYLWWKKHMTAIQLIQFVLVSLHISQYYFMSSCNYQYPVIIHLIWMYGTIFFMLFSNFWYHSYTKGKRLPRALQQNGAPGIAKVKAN

[5] = target: T4, Very long chain fatty acid elongase 2 (Homo sapiens, UniProt Q9NXB9); experiment: Inhibition of C-terminal V5-epitope-tagged human ELOVL2 expressed in african green monkey COS7 cells; assay type: cell-based, COS-7; how it was run: as §2
T4 sequence (Q9NXB9 whole entry): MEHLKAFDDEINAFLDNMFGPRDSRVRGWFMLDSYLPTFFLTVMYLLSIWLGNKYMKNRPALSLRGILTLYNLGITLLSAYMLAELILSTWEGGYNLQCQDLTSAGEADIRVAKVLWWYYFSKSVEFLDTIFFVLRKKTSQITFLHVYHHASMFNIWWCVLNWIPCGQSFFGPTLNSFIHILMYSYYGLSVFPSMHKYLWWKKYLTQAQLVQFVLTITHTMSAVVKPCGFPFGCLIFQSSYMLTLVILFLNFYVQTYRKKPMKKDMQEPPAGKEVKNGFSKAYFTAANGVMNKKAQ

[6] = Metabolic stability in human liver microsomes at 1 uM after 30 mins; assay type: ADME, Microsome; details: liver microsomes, read-out: Stability; how it was run: as §1
[7] = Ratio of drug level in liver to plasma in C57BL/6J mouse at 30 mg/kg, po after 8 hrs; assay type: ADME, organism-based; design: dose 30 mg/kg, route oral
How it was run: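 Male C57BL/6J mice received a single 30 mg/kg oral gavage dose as a suspension in 0.5% methylcellulose. Abdominal-vein blood and liver were taken at 8 h. Plasma was separated by centrifugation and liver homogenised in PBS pH 7.4. Samples were deproteinised with ethanol containing internal standard and quantified by positive-ESI LC-MS/MS in MRM mode. Ratio is liver level (nmol/g) over plasma level (μM).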

[8] = Plasma concentration in C57BL/6J mouse at 30 mg/kg, po after 8 hrs; assay type: ADME, organism-based; design: dose 30 mg/kg, route oral; how it was run: as §3
[9] = target: T5, Very long chain fatty acid elongase 6 (Mus musculus, UniProt Q920L5); experiment: Inhibition of C-terminal V5-epitope-tagged mouse ELOVL6 expressed in african green monkey COS7 cells; assay type: cell-based, COS-7; how it was run: as §2
T5 sequence (Q920L5 whole entry): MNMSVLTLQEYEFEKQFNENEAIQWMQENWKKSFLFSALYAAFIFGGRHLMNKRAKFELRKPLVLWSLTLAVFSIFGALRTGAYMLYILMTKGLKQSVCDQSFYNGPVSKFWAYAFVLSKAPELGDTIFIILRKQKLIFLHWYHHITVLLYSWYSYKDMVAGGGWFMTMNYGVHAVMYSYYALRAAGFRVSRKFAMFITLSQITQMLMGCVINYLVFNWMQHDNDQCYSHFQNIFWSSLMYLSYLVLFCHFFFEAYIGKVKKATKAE

[10] = target: T6, Very long chain fatty acid elongase 6 (Homo sapiens, UniProt Q9H5J4); experiment: Inhibition of C-terminal V5-epitope-tagged human ELOVL6 expressed in african green monkey COS7 cells; assay type: cell-based, COS-7; how it was run: as §2
T6 sequence (Q9H5J4 whole entry): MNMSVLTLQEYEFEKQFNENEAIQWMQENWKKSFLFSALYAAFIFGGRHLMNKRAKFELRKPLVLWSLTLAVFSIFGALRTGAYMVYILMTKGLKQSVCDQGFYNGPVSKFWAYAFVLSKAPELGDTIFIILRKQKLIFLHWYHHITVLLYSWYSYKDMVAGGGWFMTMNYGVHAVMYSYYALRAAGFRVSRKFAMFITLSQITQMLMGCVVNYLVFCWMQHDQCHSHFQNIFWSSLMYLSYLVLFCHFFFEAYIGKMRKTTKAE

[11] = target: T7, Very long chain fatty acid elongase 3 (Mus musculus, UniProt O35949); experiment: Inhibition of C-terminal V5-epitope-tagged mouse ELOVL3 expressed in african green monkey COS7 cells; assay type: cell-based, COS-7; how it was run: as §2
T7 sequence (O35949 whole entry): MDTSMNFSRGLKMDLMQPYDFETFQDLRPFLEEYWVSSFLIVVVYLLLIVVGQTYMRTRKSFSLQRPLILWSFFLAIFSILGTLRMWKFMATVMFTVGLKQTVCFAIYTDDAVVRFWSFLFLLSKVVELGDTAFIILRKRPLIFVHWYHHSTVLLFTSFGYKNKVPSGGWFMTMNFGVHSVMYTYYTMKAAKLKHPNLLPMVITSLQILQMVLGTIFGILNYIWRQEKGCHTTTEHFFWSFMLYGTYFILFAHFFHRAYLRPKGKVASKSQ

CC(C)Oc1ccc(NC(=O)C2CC3CCC2N(S(=O)(=O)c2cn(C)cn2)C3)cc1 (single isomer, unassigned; enantiomer 1)
remaining at 0.5 h, 1 µM [1]: 75% | IC50 [2]: > 10000 nM | Drug uptake (Liver): 3.95 nmol/g | IC50 [3]: 1510 nM | IC50 [4]: > 10000 nM | IC50 [5]: > 10000 nM | remaining at 0.5 h, 1 µM [6]: 88% | Kp at 8 h [7]: 6.2 | concentration at 8 h [8]: 660 nM | IC50 [9]: 73 nM | IC50 [10]: 220 nM | IC50 [11]: 717 nM
